Each block holds one compound with its values, some of them ahead of it.
Key:
Format in all cases: functional, cell-based
[1] = biological target: T1, ATP-dependent translocase ABCB1 (Homo sapiens, UniProt P08183); assay: TP_TRANSPORTER: increase in saquinavir intracellular accumulation of 6',7'-Dihydroxybergamottin at a concentration of 20uM in LLC-GA5-COL150 cells; details: pig, llc-ga5-col150, 20 µM
Outline: (§1)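 LLC-GA5-COL150 (human MDR1-transfected LLC-PK1; colchicine withdrawn 6 h before assay) and LLC-PK1 control cells were grown 3 days in four-well dishes. Uptake of 5 µM [¹⁴C]saquinavir ± inhibitor ran 90 min in pH 7.4 HEPES buffer at 37°C and was stopped with ice-cold washes. Cell/medium ratio was normalised to Lowry protein. Potentiation ratio = % of control (MDR1 cells) / % of control (LLC-PK1) × 100; mean ± s.e.m. of three experiments.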

[2] = biological target: T1, ATP-dependent translocase ABCB1; assay: TP_TRANSPORTER: increase in Vinblastine intracellular accumulation of 6',7'-Dihydroxybergamottin at a concentration of 20uM in LLC-GA5-COL150 cells; details: pig, llc-ga5-col150, 20 µM
Outline: (§2)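 LLC-GA5-COL150 (LLC-PK1 transfected with human MDR1; grown with 150 ng ml⁻¹ colchicine, withdrawn 6 h before assay) and parental LLC-PK1 seeded in four-well dishes and grown 3 days. Cells were incubated 90 min with 20 nM [³H]vinblastine ± inhibitor in HEPES buffer, pH 7.4, 37°C, then washed in ice-cold buffer. Read-out was cell/medium ratio per mg protein (Lowry) by scintillation. Uptake potentiation ratio = % of control in transfectant / % of control in LLC-PK1 × 100; mean ± s.e.m., n=3.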

[3] = biological target: T1, ATP-dependent translocase ABCB1; assay: TP_TRANSPORTER: increase in Vinblastine intracellular accumulation in the presence of Bergamottin at 20uM in LLC-GA5-COL150 cells; details: pig, llc-ga5-col150, 20 µM; outline: as §2
[4] = biological target: T1, ATP-dependent translocase ABCB1; assay: TP_TRANSPORTER: increase in Vinblastine intracellular accumulation in the presence of MK-571 at 50uM in LLC-GA5-COL150 cells; details: pig, llc-ga5-col150, 50 µM; outline: as §2
[5] = biological target: T1, ATP-dependent translocase ABCB1; assay: TP_TRANSPORTER: increase in saquinavir intracellular accumulation in the presence of Nobiletin at 20uM in LLC-GA5-COL150 cells; details: pig, llc-ga5-col150, 20 µM; outline: as §1
[6] = biological target: T1, ATP-dependent translocase ABCB1; assay: TP_TRANSPORTER: increase in Vinblastine intracellular accumulation of Nobiletin at a concentration of 20uM in LLC-GA5-COL150 cells; details: pig, llc-ga5-col150, 20 µM; outline: as §2
[7] = biological target: T1, ATP-dependent translocase ABCB1; assay: TP_TRANSPORTER: increase in saquinavir intracellular accumulation in the presence of Probenecid at 5mM in LLC-GA5-COL150 cells; details: pig, llc-ga5-col150, 5000 µM; outline: as §1
[8] = biological target: T1, ATP-dependent translocase ABCB1; assay: TP_TRANSPORTER: increase in Vinblastine intracellular accumulation in the presence of Probenecid at 5mM in LLC-GA5-COL150 cells; details: pig, llc-ga5-col150, 5000 µM; outline: as §2
[9] = biological target: T1, ATP-dependent translocase ABCB1; assay: TP_TRANSPORTER: increase in saquinavir intracellular accumulation in the presence of Sulfinpyrazone at 5mM in LLC-GA5-COL150 cells; details: pig, llc-ga5-col150, 5000 µM; outline: as §1
[10] = biological target: T1, ATP-dependent translocase ABCB1; assay: TP_TRANSPORTER: increase in Vinblastine intracellular accumulation in the presence of Sulfinpyrazone at 5mM in LLC-GA5-COL150 cells; details: pig, llc-ga5-col150, 5000 µM; outline: as §2
[11] = biological target: T1, ATP-dependent translocase ABCB1; assay: TP_TRANSPORTER: increase in saquinavir intracellular accumulation of Tangeretin at a concentration of 20uM in LLC-GA5-COL150 cells; details: pig, llc-ga5-col150, 20 µM; outline: as §1
[12] = biological target: T1, ATP-dependent translocase ABCB1; assay: TP_TRANSPORTER: increase in Vinblastine intracellular accumulation of Tangeretin at a concentration of 20uM in LLC-GA5-COL150 cells; details: pig, llc-ga5-col150, 20 µM; outline: as §2

T1 sequence (P08183 whole entry): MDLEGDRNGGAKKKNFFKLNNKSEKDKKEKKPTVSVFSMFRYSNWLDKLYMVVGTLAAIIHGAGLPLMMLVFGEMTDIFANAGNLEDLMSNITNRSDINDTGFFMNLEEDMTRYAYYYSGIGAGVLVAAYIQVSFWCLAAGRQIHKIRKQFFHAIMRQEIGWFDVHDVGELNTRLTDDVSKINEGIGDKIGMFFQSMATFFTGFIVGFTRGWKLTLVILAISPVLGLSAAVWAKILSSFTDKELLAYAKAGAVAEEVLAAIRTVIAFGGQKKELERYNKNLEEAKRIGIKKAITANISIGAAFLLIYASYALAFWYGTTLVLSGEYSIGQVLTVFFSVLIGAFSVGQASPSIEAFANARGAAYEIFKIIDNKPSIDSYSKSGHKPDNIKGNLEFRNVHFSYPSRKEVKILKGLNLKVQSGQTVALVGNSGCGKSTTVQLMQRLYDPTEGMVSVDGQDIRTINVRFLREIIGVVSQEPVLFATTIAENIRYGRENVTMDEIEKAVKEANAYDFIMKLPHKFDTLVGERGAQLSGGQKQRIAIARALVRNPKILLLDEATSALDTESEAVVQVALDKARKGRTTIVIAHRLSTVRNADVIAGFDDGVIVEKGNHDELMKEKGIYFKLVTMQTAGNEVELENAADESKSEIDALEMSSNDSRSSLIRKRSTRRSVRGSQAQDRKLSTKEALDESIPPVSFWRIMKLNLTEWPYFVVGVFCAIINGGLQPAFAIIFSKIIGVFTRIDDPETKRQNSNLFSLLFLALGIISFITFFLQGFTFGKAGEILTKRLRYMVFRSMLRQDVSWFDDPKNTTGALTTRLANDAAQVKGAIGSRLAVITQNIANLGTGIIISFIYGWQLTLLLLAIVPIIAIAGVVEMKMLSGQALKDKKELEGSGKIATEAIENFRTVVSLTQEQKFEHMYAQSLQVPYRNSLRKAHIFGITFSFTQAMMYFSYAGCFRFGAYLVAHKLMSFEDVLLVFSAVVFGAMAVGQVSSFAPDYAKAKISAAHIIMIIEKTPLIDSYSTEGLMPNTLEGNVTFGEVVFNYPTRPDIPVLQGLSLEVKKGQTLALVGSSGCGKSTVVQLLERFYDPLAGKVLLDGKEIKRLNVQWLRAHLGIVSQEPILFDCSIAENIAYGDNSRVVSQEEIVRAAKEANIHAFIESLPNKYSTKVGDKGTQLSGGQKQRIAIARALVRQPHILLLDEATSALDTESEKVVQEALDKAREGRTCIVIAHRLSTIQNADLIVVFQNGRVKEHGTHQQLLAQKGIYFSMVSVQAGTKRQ

Structure (SMILES): CN(C)C(=O)CCSC(SCCC(=O)O)c1cccc(/C=C/c2ccc3ccc(Cl)cc3n2)c1 (configuration not stated) [MK-571]
Activity [4]: is not an inhibitor [-]

Structure (SMILES): COc1ccc(-c2cc(=O)c3c(OC)c(OC)c(OC)c(OC)c3o2)cc1OC [NOBILETIN]
Activity [5]: is not an inhibitor [-] | Activity [6]: inhibitor [+]

Structure (SMILES): CCCN(CCC)S(=O)(=O)c1ccc(C(=O)O)cc1 [PROBENECID]
Activity [7]: is not an inhibitor [-] | Activity [8]: is not an inhibitor [-]

Structure (SMILES): O=C1C(CC[S+]([O-])c2ccccc2)C(=O)N(c2ccccc2)N1c1ccccc1 (configuration not stated) [SULFINPYRAZONE]
Activity [9]: is not an inhibitor [-] | Activity [10]: is not an inhibitor [-]

Now from value to compound:

Activity [1]: inhibitor [+] | Activity [2]: inhibitor [+]
Structure (SMILES): C/C(=C\COc1c2ccoc2cc2oc(=O)ccc12)CC[C@@H](O)C(C)(C)O

Activity [3]: is not an inhibitor [-]
Structure (SMILES): CC(C)=CCC/C(C)=C/COc1c2ccoc2cc2oc(=O)ccc12 [BERGAMOTTIN]

Activity [11]: inhibitor [+] | Activity [12]: inhibitor [+]
Structure (SMILES): COc1ccc(-c2cc(=O)c3c(OC)c(OC)c(OC)c(OC)c3o2)cc1 [TANGERETIN]

Reference: ChEMBL document CHEMBL2073766, “Effects of grapefruit juice and orange juice components on P-glycoprotein- and MRP2-mediated drug efflux” (Br J Pharmacol, 2004)
